# Data as given in ChEMBL document CHEMBL1126744, “Synthesis and structure-activity relationships of phenyl-substituted benzylamine antimycotics: a novel benzylbenzylamine antifungal agent for systemic treatment” (1993).
# System: Cavia porcellus
# Assay: Percent mycological cure at a dose of 8 mg/kg per day in guinea pig trichophytosis model (treatment once daily for 9 days starting on the day of inoculation)
# Format: functional
# Conditions: not given
row,Structure (SMILES),Cure [%]
1,CN(Cc1ccc(C(C)(C)c2ccccc2)cc1)Cc1cccc2ccccc12,100

# System: Cavia porcellus
# Assay: Percent mycological cure in guinea pig skin candidosis model (topical treatment twice daily for 5 days starting 3 days after inoculation) using 2% solution (ED50=1.32%)
# Format: functional
# Conditions: not given
row,Structure (SMILES),Cure [%]
1,CN(Cc1ccc(C(C)(C)c2ccccc2)cc1)Cc1cccc2ccccc12,90

# System: Candida albicans
# Assay: In vitro antifungal activity against Candida albicans delta124 expressed as MIC (mg/L)
# Format: functional
# Conditions: not given
# Outline: (§1)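 Tube broth dilution in malt extract broth (pH 4.8). Blastospores came from yeast nitrogen base cultures shaken at 37 °C for about 30 h. Compounds in DMSO were serially diluted in the broth. After 48 h at 30 °C, MIC was taken as the lowest concentration without macroscopically detectable growth.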
row,Structure (SMILES),MIC [µg/mL]
1,C=C(c1ccccc1)c1ccc(CN(C)Cc2cccc3ccccc23)cc1,> 200
2,CCN(c1ccccc1)c1ccc(CN(C)Cc2cccc3ccccc23)cc1,> 200
3,CN(Cc1ccc(-c2ccccc2)cc1)Cc1cccc2ccccc12,> 200
4,CN(Cc1ccc(C(C)(C)c2ccccc2)cc1)Cc1cccc2ccsc12,0.8
5,CN(Cc1ccc(Oc2ccccc2)cc1)Cc1cccc2ccccc12,> 200
6,CN(Cc1ccc(C2(c3ccccc3)CC2)cc1)Cc1cccc2ccccc12,3.13
7,CN(Cc1ccc(C(=O)c2ccccc2)cc1)Cc1cccc2ccccc12,> 200
8,CN(Cc1ccc(C(C)(C)c2ccccc2)cc1)Cc1cccc2c(Cl)csc12,1.56
9,CC(=O)N(c1ccccc1)c1ccc(CN(C)Cc2cccc3ccccc23)cc1,> 200
10,Cc1ccc(C(C)(C)c2ccc(CN(C)Cc3cccc4ccccc34)cc2)cc1,6.25
11,CN(Cc1ccc(/C=C/c2ccccc2)cc1)Cc1cccc2ccccc12,> 200
12,CN(Cc1ccc(Cc2ccccc2)cc1)Cc1cccc2ccccc12,> 100
13,CN(Cc1ccc(C(C)(C)c2ccccc2)cc1)Cc1cccc2ccccc12,1.56
14,CN(Cc1ccc(Nc2ccccc2)cc1)Cc1cccc2ccccc12,> 200
15,CN(Cc1ccc(C(C)(C)C)cc1)Cc1cccc2ccccc12 [BUTENAFINE],25
16,CN(C/C=C/C#CC(C)(C)C)Cc1cccc2ccccc12 [TERBINAFINE],25

# System: Aspergillus fumigatus
# Assay: In vitro antifungal activity against Aspergillus fumigatus expressed as MIC (mg/L)
# Format: functional
# Conditions: not given
# Outline: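 Broth dilution in glass tubes with Sabouraud's dextrose broth (pH 6.5). Inoculum was filamentous growth scraped from Kimmig agar cultures (30 °C, 21 days). Compounds were dissolved in DMSO and serially diluted in medium. Tubes were incubated 72 h at 30 °C. MIC is the lowest concentration with no macroscopically visible growth.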
row,Structure (SMILES),MIC [µg/mL]
1,C=C(c1ccccc1)c1ccc(CN(C)Cc2cccc3ccccc23)cc1,> 200
2,CCN(c1ccccc1)c1ccc(CN(C)Cc2cccc3ccccc23)cc1,> 200
3,CN(Cc1ccc(-c2ccccc2)cc1)Cc1cccc2ccccc12,> 200
4,CN(Cc1ccc(C(C)(C)c2ccccc2)cc1)Cc1cccc2ccsc12,0.1
5,CN(Cc1ccc(Oc2ccccc2)cc1)Cc1cccc2ccccc12,> 200
6,CN(Cc1ccc(C2(c3ccccc3)CC2)cc1)Cc1cccc2ccccc12,1.56
7,CN(Cc1ccc(C(=O)c2ccccc2)cc1)Cc1cccc2ccccc12,> 200
8,CN(Cc1ccc(C(C)(C)c2ccccc2)cc1)Cc1cccc2c(Cl)csc12,0.2
9,CC(=O)N(c1ccccc1)c1ccc(CN(C)Cc2cccc3ccccc23)cc1,> 200
10,Cc1ccc(C(C)(C)c2ccc(CN(C)Cc3cccc4ccccc34)cc2)cc1,12.5
11,CN(Cc1ccc(/C=C/c2ccccc2)cc1)Cc1cccc2ccccc12,> 200
12,CN(Cc1ccc(Cc2ccccc2)cc1)Cc1cccc2ccccc12,> 100
13,CN(Cc1ccc(C(C)(C)c2ccccc2)cc1)Cc1cccc2ccccc12,0.1
14,CN(Cc1ccc(Nc2ccccc2)cc1)Cc1cccc2ccccc12,> 200
15,CN(Cc1ccc(C(C)(C)C)cc1)Cc1cccc2ccccc12 [BUTENAFINE],0.4
16,CN(C/C=C/C#CC(C)(C)C)Cc1cccc2ccccc12 [TERBINAFINE],0.8

# System: Candida albicans
# Assay: In vitro antifungal activity against Candida albicans delta9 expressed as MIC (mg/L)
# Format: functional
# Conditions: not given
# Outline: as §1
row,Structure (SMILES),MIC [µg/mL]
1,C=C(c1ccccc1)c1ccc(CN(C)Cc2cccc3ccccc23)cc1,> 200
2,CCN(c1ccccc1)c1ccc(CN(C)Cc2cccc3ccccc23)cc1,> 200
3,CN(Cc1ccc(-c2ccccc2)cc1)Cc1cccc2ccccc12,> 200
4,CN(Cc1ccc(C(C)(C)c2ccccc2)cc1)Cc1cccc2ccsc12,0.4
5,CN(Cc1ccc(Oc2ccccc2)cc1)Cc1cccc2ccccc12,> 200
6,CN(Cc1ccc(C2(c3ccccc3)CC2)cc1)Cc1cccc2ccccc12,1.56
7,CN(Cc1ccc(C(=O)c2ccccc2)cc1)Cc1cccc2ccccc12,> 200
8,CN(Cc1ccc(C(C)(C)c2ccccc2)cc1)Cc1cccc2c(Cl)csc12,1.56
9,CC(=O)N(c1ccccc1)c1ccc(CN(C)Cc2cccc3ccccc23)cc1,> 200
10,Cc1ccc(C(C)(C)c2ccc(CN(C)Cc3cccc4ccccc34)cc2)cc1,6.25
11,CN(Cc1ccc(/C=C/c2ccccc2)cc1)Cc1cccc2ccccc12,> 200
12,CN(Cc1ccc(Cc2ccccc2)cc1)Cc1cccc2ccccc12,50
13,CN(Cc1ccc(C(C)(C)c2ccccc2)cc1)Cc1cccc2ccccc12,0.8
14,CN(Cc1ccc(Nc2ccccc2)cc1)Cc1cccc2ccccc12,> 200
15,CN(Cc1ccc(C(C)(C)C)cc1)Cc1cccc2ccccc12 [BUTENAFINE],12.5
16,CN(C/C=C/C#CC(C)(C)C)Cc1cccc2ccccc12 [TERBINAFINE],6.25

# System: Microsporum canis
# Assay: In vitro antifungal activity against Microsporum canis expressed as MIC (mg/L)
# Format: functional
# Conditions: not given
# Outline: (§2)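 Fungi were grown on Kimmig agar (30 °C, 21 days) and harvested with a spatula. They were tested in glass tubes of Sabouraud's dextrose broth (pH 6.5) containing DMSO-dissolved compound serially diluted in medium. After 7 days at 30 °C, MIC was read as the lowest concentration with no macroscopically visible growth.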
row,Structure (SMILES),MIC [µg/mL]
1,C=C(c1ccccc1)c1ccc(CN(C)Cc2cccc3ccccc23)cc1,0.01
2,CCN(c1ccccc1)c1ccc(CN(C)Cc2cccc3ccccc23)cc1,0.006
3,CN(Cc1ccc(-c2ccccc2)cc1)Cc1cccc2ccccc12,> 200
4,CN(Cc1ccc(C(C)(C)c2ccccc2)cc1)Cc1cccc2ccsc12,0.003
5,CN(Cc1ccc(Oc2ccccc2)cc1)Cc1cccc2ccccc12,0.8
6,CN(Cc1ccc(C2(c3ccccc3)CC2)cc1)Cc1cccc2ccccc12,0.003
7,CN(Cc1ccc(C(=O)c2ccccc2)cc1)Cc1cccc2ccccc12,0.1
8,CN(Cc1ccc(C(C)(C)c2ccccc2)cc1)Cc1cccc2c(Cl)csc12,0.02
9,CC(=O)N(c1ccccc1)c1ccc(CN(C)Cc2cccc3ccccc23)cc1,3.13
10,Cc1ccc(C(C)(C)c2ccc(CN(C)Cc3cccc4ccccc34)cc2)cc1,0.1
11,CN(Cc1ccc(/C=C/c2ccccc2)cc1)Cc1cccc2ccccc12,0.01
12,CN(Cc1ccc(Cc2ccccc2)cc1)Cc1cccc2ccccc12,0.05
13,CN(Cc1ccc(C(C)(C)c2ccccc2)cc1)Cc1cccc2ccccc12,0.003
14,CN(Cc1ccc(Nc2ccccc2)cc1)Cc1cccc2ccccc12,> 100
15,CN(Cc1ccc(C(C)(C)C)cc1)Cc1cccc2ccccc12 [BUTENAFINE],0.01
16,CN(C/C=C/C#CC(C)(C)C)Cc1cccc2ccccc12 [TERBINAFINE],0.006

# System: Sporothrix schenckii
# Assay: In vitro antifungal activity against Sporothrix schenck ii expressed as MIC (mg/L)
# Format: functional
# Conditions: not given
# Outline: as §2
row,Structure (SMILES),MIC [µg/mL]
1,C=C(c1ccccc1)c1ccc(CN(C)Cc2cccc3ccccc23)cc1,1.56
2,CCN(c1ccccc1)c1ccc(CN(C)Cc2cccc3ccccc23)cc1,3.13
3,CN(Cc1ccc(-c2ccccc2)cc1)Cc1cccc2ccccc12,> 200
4,CN(Cc1ccc(C(C)(C)c2ccccc2)cc1)Cc1cccc2ccsc12,0.2
5,CN(Cc1ccc(Oc2ccccc2)cc1)Cc1cccc2ccccc12,> 200
6,CN(Cc1ccc(C2(c3ccccc3)CC2)cc1)Cc1cccc2ccccc12,0.1
7,CN(Cc1ccc(C(=O)c2ccccc2)cc1)Cc1cccc2ccccc12,> 200
8,CN(Cc1ccc(C(C)(C)c2ccccc2)cc1)Cc1cccc2c(Cl)csc12,0.8
9,CC(=O)N(c1ccccc1)c1ccc(CN(C)Cc2cccc3ccccc23)cc1,> 200
10,Cc1ccc(C(C)(C)c2ccc(CN(C)Cc3cccc4ccccc34)cc2)cc1,0.4
11,CN(Cc1ccc(/C=C/c2ccccc2)cc1)Cc1cccc2ccccc12,> 200
12,CN(Cc1ccc(Cc2ccccc2)cc1)Cc1cccc2ccccc12,1.56
13,CN(Cc1ccc(C(C)(C)c2ccccc2)cc1)Cc1cccc2ccccc12,0.2
14,CN(Cc1ccc(Nc2ccccc2)cc1)Cc1cccc2ccccc12,> 200
15,CN(Cc1ccc(C(C)(C)C)cc1)Cc1cccc2ccccc12 [BUTENAFINE],0.2
16,CN(C/C=C/C#CC(C)(C)C)Cc1cccc2ccccc12 [TERBINAFINE],0.4

# System: Cavia porcellus
# Assay: In vivo inhibition in guinea pig trichophytosis model
# Format: functional
# Conditions: not given
row,Structure (SMILES),ED50 [mg/kg/day]
1,CN(Cc1ccc(C(C)(C)c2ccccc2)cc1)Cc1cccc2ccccc12,4.6
2,COC1=CC(=O)C[C@@H](C)[C@]12Oc1c(Cl)c(OC)cc(OC)c1C2=O [GRISEOFULVIN],40.7
3,CC(=O)N1CCN(c2ccc(OCC3COC(Cn4ccnc4)(c4ccc(Cl)cc4Cl)O3)cc2)CC1 (configuration not stated) [KETOCONAZOLE],50.8

# System: Trichophyton benhamiae
# Assay: In vitro antifungal activity against Trichophyton mentagrophytes expressed as MIC (mg/L)
# Format: functional, Arthroderma benhamiae
# Conditions: not given
# Outline: as §2
row,Structure (SMILES),MIC [µg/mL]
1,C=C(c1ccccc1)c1ccc(CN(C)Cc2cccc3ccccc23)cc1,0.01
2,CCN(c1ccccc1)c1ccc(CN(C)Cc2cccc3ccccc23)cc1,0.006
3,CN(Cc1ccc(-c2ccccc2)cc1)Cc1cccc2ccccc12,10
4,CN(Cc1ccc(C(C)(C)c2ccccc2)cc1)Cc1cccc2ccsc12,0.003
5,CN(Cc1ccc(Oc2ccccc2)cc1)Cc1cccc2ccccc12,0.4
6,CN(Cc1ccc(C2(c3ccccc3)CC2)cc1)Cc1cccc2ccccc12,0.006
7,CN(Cc1ccc(C(=O)c2ccccc2)cc1)Cc1cccc2ccccc12,0.05
8,CN(Cc1ccc(C(C)(C)c2ccccc2)cc1)Cc1cccc2c(Cl)csc12,0.02
9,CC(=O)N(c1ccccc1)c1ccc(CN(C)Cc2cccc3ccccc23)cc1,0.8
10,Cc1ccc(C(C)(C)c2ccc(CN(C)Cc3cccc4ccccc34)cc2)cc1,0.1
11,CN(Cc1ccc(/C=C/c2ccccc2)cc1)Cc1cccc2ccccc12,0.1
12,CN(Cc1ccc(Cc2ccccc2)cc1)Cc1cccc2ccccc12,0.05
13,CN(Cc1ccc(C(C)(C)c2ccccc2)cc1)Cc1cccc2ccccc12,0.006
14,CN(Cc1ccc(Nc2ccccc2)cc1)Cc1cccc2ccccc12,> 100
15,CN(Cc1ccc(C(C)(C)C)cc1)Cc1cccc2ccccc12 [BUTENAFINE],0.006
16,CN(C/C=C/C#CC(C)(C)C)Cc1cccc2ccccc12 [TERBINAFINE],0.003

# System: Candida parapsilosis
# Assay: In vitro antifungal activity against Candida parapsilosis delta39 expressed as MIC (mg/L)
# Format: functional
# Conditions: Lodderomyces parapsilosis
# Outline: as §1
row,Structure (SMILES),MIC [µg/mL]
1,C=C(c1ccccc1)c1ccc(CN(C)Cc2cccc3ccccc23)cc1,0.8
2,CCN(c1ccccc1)c1ccc(CN(C)Cc2cccc3ccccc23)cc1,3.13
3,CN(Cc1ccc(-c2ccccc2)cc1)Cc1cccc2ccccc12,> 200
4,CN(Cc1ccc(C(C)(C)c2ccccc2)cc1)Cc1cccc2ccsc12,0.05
5,CN(Cc1ccc(Oc2ccccc2)cc1)Cc1cccc2ccccc12,> 200
6,CN(Cc1ccc(C2(c3ccccc3)CC2)cc1)Cc1cccc2ccccc12,0.1
7,CN(Cc1ccc(C(=O)c2ccccc2)cc1)Cc1cccc2ccccc12,50
8,CN(Cc1ccc(C(C)(C)c2ccccc2)cc1)Cc1cccc2c(Cl)csc12,0.1
9,CC(=O)N(c1ccccc1)c1ccc(CN(C)Cc2cccc3ccccc23)cc1,> 200
10,Cc1ccc(C(C)(C)c2ccc(CN(C)Cc3cccc4ccccc34)cc2)cc1,0.1
11,CN(Cc1ccc(/C=C/c2ccccc2)cc1)Cc1cccc2ccccc12,> 200
12,CN(Cc1ccc(Cc2ccccc2)cc1)Cc1cccc2ccccc12,6.25
13,CN(Cc1ccc(C(C)(C)c2ccccc2)cc1)Cc1cccc2ccccc12,0.1
14,CN(Cc1ccc(Nc2ccccc2)cc1)Cc1cccc2ccccc12,> 200
15,CN(Cc1ccc(C(C)(C)C)cc1)Cc1cccc2ccccc12 [BUTENAFINE],0.8
16,CN(C/C=C/C#CC(C)(C)C)Cc1cccc2ccccc12 [TERBINAFINE],0.8
